# Laboratory results as given in ChEMBL document CHEMBL2331168, “Anticonvulsant evaluation of aminoalkanol derivatives of 2- and 4-methylxanthone” (Bioorg Med Chem, 2013).
# Activity calls are given as the source filed them.
# Key:
# [1] = tested on: Rattus norvegicus; test: Anticonvulsant activity in Sprague-Dawley rat assessed as protection against maximal electroshock-induced seizures at 30 mg/kg, po after 4 hrs; assay type: functional, organism-based; design: dose 30 mg/kg
# Summary of the method: (§1)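 Male Sprague-Dawley rats dosed orally at 30 mg/kg and tested at 0.25, 0.5, 1, 2 and 4 h. Seizures were induced by 60 Hz alternating current at 150 mA for 0.2 s through corneal electrodes, after a drop of 0.9% NaCl in each eye. Protection meant abolition of hindlimb tonic extension. Reported as protected/tested, usually 4 rats per time point.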
# [2] = tested on: Rattus norvegicus; test: Anticonvulsant activity in Sprague-Dawley rat assessed as protection against maximal electroshock-induced seizures at 30 mg/kg, po after 2 hrs; assay type: functional, organism-based; design: dose 30 mg/kg; summary of the method: as §1
# [3] = tested on: Rattus norvegicus; test: Anticonvulsant activity in Sprague-Dawley rat assessed as protection against maximal electroshock-induced seizures at 30 mg/kg, po after 1 hr; assay type: functional, organism-based; design: dose 30 mg/kg; summary of the method: as §1
# [4] = tested on: Rattus norvegicus; test: Anticonvulsant activity in Sprague-Dawley rat assessed as protection against maximal electroshock-induced seizures at 30 mg/kg, po after 0.5 hrs; assay type: functional, organism-based; design: dose 30 mg/kg; summary of the method: as §1
# [5] = tested on: Rattus norvegicus; test: Anticonvulsant activity in Sprague-Dawley rat assessed as protection against maximal electroshock-induced seizures at 30 mg/kg, po after 0.25 hrs; assay type: functional, organism-based; design: dose 30 mg/kg; summary of the method: as §1
# [6] = tested on: Mus musculus; test: Neurotoxicity in albino mouse assessed as minimal motor impairment at 300 mg/kg, ip after 4 hrs by rotorod test; assay type: toxicity, organism-based; design: dose 300 mg/kg, route intraperitoneal; settings: in vivo
# Summary of the method: (§2)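 Male albino mice (Carworth Farms No. 1) were dosed ip with suspensions in 0.5% methylcellulose and put on a 1 in. knurled rod rotating at 6 rpm at set times after dosing. Neurotoxicity meant failure to stay on the rod for at least 1 min in each of three trials. Scored as impaired/tested.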
# [7] = tested on: Mus musculus; test: Neurotoxicity in albino mouse assessed as minimal motor impairment at 100 mg/kg, ip after 4 hrs by rotorod test; assay type: toxicity, organism-based; design: dose 100 mg/kg, route intraperitoneal; settings: in vivo; summary of the method: as §2
# [8] = tested on: Mus musculus; test: Neurotoxicity in albino mouse assessed as minimal motor impairment at 30 mg/kg, ip after 4 hrs by rotorod test; assay type: toxicity, organism-based; design: dose 30 mg/kg, route intraperitoneal; settings: in vivo; summary of the method: as §2
# [9] = tested on: Mus musculus; test: Neurotoxicity in albino mouse assessed as minimal motor impairment at 300 mg/kg, ip after 0.5 hrs by rotorod test; assay type: toxicity, organism-based; design: dose 300 mg/kg, route intraperitoneal; settings: in vivo; summary of the method: as §2
# [10] = tested on: Mus musculus; test: Neurotoxicity in albino mouse assessed as minimal motor impairment at 100 mg/kg, ip after 0.5 hrs by rotorod test; assay type: toxicity, organism-based; design: dose 100 mg/kg, route intraperitoneal; settings: in vivo; summary of the method: as §2
# [11] = tested on: Mus musculus; test: Anticonvulsant activity in albino mouse assessed as protection against subcutaneous pentetrazole-induced seizures at 100 mg/kg, ip after 4 hrs; assay type: functional, organism-based; design: dose 100 mg/kg
# Summary of the method: (§3)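 Male albino mice (Carworth Farms No. 1) received compound ip in 0.5% methylcellulose, then pentetrazole 85 mg/kg sc in 0.9% NaCl at 0.5 or 4 h. Mice were watched for at least 30 min. Protection meant no threshold seizure, defined as a single clonic spasm lasting at least 5 s. Scored as protected/tested.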
# [12] = tested on: Mus musculus; test: Anticonvulsant activity in albino mouse assessed as protection against subcutaneous pentetrazole-induced seizures at 30 mg/kg, ip after 4 hrs; assay type: functional, organism-based; design: dose 30 mg/kg; summary of the method: as §3
# [13] = tested on: Mus musculus; test: Anticonvulsant activity in albino mouse assessed as protection against subcutaneous pentetrazole-induced seizures at 100 mg/kg, ip after 0.5 hrs; assay type: functional, organism-based; design: dose 100 mg/kg; summary of the method: as §3
# [14] = tested on: Mus musculus; test: Anticonvulsant activity in albino mouse assessed as protection against subcutaneous pentetrazole-induced seizures at 30 mg/kg, ip after 0.5 hrs; assay type: functional, organism-based; design: dose 30 mg/kg; summary of the method: as §3
# [15] = tested on: Mus musculus; test: Anticonvulsant activity in albino mouse assessed as protection against maximal electroshock-induced seizures at 100 mg/kg, ip after 4 hrs; assay type: functional, organism-based; design: dose 100 mg/kg
# Summary of the method: (§4)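 Male albino mice (Carworth Farms No. 1) were given the compound ip as a suspension in 0.5% methylcellulose at 3–300 mg/kg. MES testing was at 0.5 and 4 h, sometimes also at 0.25 and 1 h. Current was 60 Hz, 50 mA, 0.2 s via corneal electrodes, with saline eye drops. Protection meant no hindlimb tonic extension, scored as protected/tested.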
# [16] = tested on: Mus musculus; test: Anticonvulsant activity in albino mouse assessed as protection against maximal electroshock-induced seizures at 30 mg/kg, ip after 4 hrs; assay type: functional, organism-based; design: dose 30 mg/kg; summary of the method: as §4
# [17] = tested on: Mus musculus; test: Anticonvulsant activity in albino mouse assessed as protection against maximal electroshock-induced seizures at 300 mg/kg, ip after 0.5 hrs; assay type: functional, organism-based; design: dose 300 mg/kg; summary of the method: as §4
# [18] = tested on: Mus musculus; test: Anticonvulsant activity in albino mouse assessed as protection against maximal electroshock-induced seizures at 100 mg/kg, ip after 0.5 hrs; assay type: functional, organism-based; design: dose 100 mg/kg; summary of the method: as §4
# [19] = tested on: Mus musculus; test: Anticonvulsant activity in albino mouse assessed as protection against maximal electroshock-induced seizures at 30 mg/kg, ip after 0.5 hrs; assay type: functional, organism-based; design: dose 30 mg/kg; summary of the method: as §4
# [20] = tested on: Mus musculus; test: Neurotoxicity in albino mouse assessed as minimal motor impairment at 30 mg/kg, ip after 0.5 hrs by rotorod test; assay type: toxicity, organism-based; design: dose 30 mg/kg, route intraperitoneal; settings: in vivo; summary of the method: as §2
# [21] = tested on: Rattus norvegicus; test: Neurotoxicity in Sprague-Dawley rat assessed as minimal motor impairment at 30 mg/kg, po after 1 hr by rotorod test; settings: in vivo
# [22] = tested on: Rattus norvegicus; test: Neurotoxicity in Sprague-Dawley rat assessed as minimal motor impairment at 30 mg/kg, po after 4 hrs by rotorod test; settings: in vivo
# [23] = tested on: Rattus norvegicus; test: Neurotoxicity in Sprague-Dawley rat assessed as minimal motor impairment at 30 mg/kg, po after 2 hrs by rotorod test; settings: in vivo
# [24] = tested on: Rattus norvegicus; test: Neurotoxicity in Sprague-Dawley rat assessed as minimal motor impairment at 30 mg/kg, po after 0.5 hrs by rotorod test; settings: in vivo
# [25] = tested on: Rattus norvegicus; test: Neurotoxicity in Sprague-Dawley rat assessed as minimal motor impairment at 30 mg/kg, po after 0.25 hrs by rotorod test; settings: in vivo
# [26] = tested on: Mus musculus; test: Neurotoxicity in albino mouse assessed as minimal motor impairment at 100 mg/kg, ip after 0.25 hrs by rotorod test; assay type: toxicity, organism-based; design: dose 100 mg/kg, route intraperitoneal; settings: in vivo; summary of the method: as §2
# [27] = tested on: Mus musculus; test: Anticonvulsant activity in albino mouse assessed as protection against subcutaneous pentetrazole-induced seizures at 300 mg/kg, ip after 4 hrs; assay type: functional, organism-based; design: dose 300 mg/kg; summary of the method: as §3
# [28] = tested on: Mus musculus; test: Anticonvulsant activity in albino mouse assessed as protection against subcutaneous pentetrazole-induced seizures at 300 mg/kg, ip after 0.5 hrs; assay type: functional, organism-based; design: dose 300 mg/kg; summary of the method: as §3
# [29] = tested on: Mus musculus; test: Anticonvulsant activity in albino mouse assessed as protection against maximal electroshock-induced seizures at 300 mg/kg, ip after 4 hrs; assay type: functional, organism-based; design: dose 300 mg/kg; summary of the method: as §4
# [30] = tested on: Mus musculus; test: Anticonvulsant activity in albino mouse assessed as protection against maximal electroshock-induced seizures at 100 mg/kg, ip after 1 hr; assay type: functional, organism-based; design: dose 100 mg/kg; summary of the method: as §4
# [31] = Neurotoxicity in ip dosed albino mouse assessed as minimal motor impairment after 2 hrs by rotorod test; assay type: toxicity, organism-based; settings: in vivo
# Summary of the method: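 TD50, with 95% confidence intervals, was the ip dose causing neurotoxicity in 50% of male albino mice. Deficit was judged on the rotorod: a 1 in. knurled rod at 6 rpm, where failure to hold on for 1 min in each of three trials counted as deficit. Read at the stated time after dosing.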
# [32] = tested on: Mus musculus; test: Protective index, ratio TD50 for albino mouse to ED50 for albino mouse by subcutaneous pentetrazole-induced seizure test after 2 hrs; assay type: functional
# [33] = tested on: Mus musculus; test: Anticonvulsant activity in ip dosed albino mouse assessed as protection against subcutaneous pentetrazole-induced seizures after 2 hrs; assay type: functional
# [34] = species: Mus musculus; test: Protective index, ratio TD50 for albino mouse to ED50 for albino mouse by maximal electroshock-induced seizure test after 1 hr; assay type: functional
# Summary of the method: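 Protective index was calculated as mouse ip TD50 (rotorod) divided by mouse ip MES ED50, both obtained by quantitative dose-response testing at the stated post-dose time.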
# [35] = tested on: Mus musculus; test: Anticonvulsant activity in ip dosed albino mouse assessed as protection against maximal electroshock-induced seizures after 1 hr; assay type: functional
# Summary of the method: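 ED50, with 95% confidence intervals, was the ip dose protecting 50% of mice in the MES test. It was measured at the stated post-dose time in male albino mice given suspensions in 0.5% methylcellulose. MES used 60 Hz, 50 mA, 0.2 s corneal stimulation, and the endpoint was abolition of hindlimb tonic extension.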
Structure (SMILES),Activity [1],Activity [2],Activity [3],Activity [6],Activity [7],Activity [8],Activity [11],Activity [12],Activity [13],Activity [14],Activity [15],Activity [16],Activity [17],Activity [19],Activity [20],Activity [21],Activity [22],Activity [23],Activity [24],Activity [25],also measured
CCC(CO)NCc1cccc2c(=O)c3ccc(OC)cc3oc12 (racemic),inactive,inactive,inactive,Toxic,Non-toxic,Non-toxic,inactive,inactive,inactive,inactive,inactive,inactive,Active,inactive,Non-toxic,Non-toxic,Non-toxic,Non-toxic,Non-toxic,Non-toxic,Activity [4]: inactive; Activity [5]: inactive; Activity [9]: Toxic; Activity [10]: Toxic; Activity [18]: Active
CC(C)(CO)NCc1ccc2oc3ccc(Cl)cc3c(=O)c2c1,,,,Non-toxic,Non-toxic,,inactive,inactive,inactive,inactive,inactive,inactive,Active,inactive,Non-toxic,,,,,,Activity [26]: Non-toxic; Activity [27]: inactive; Activity [28]: inactive; Activity [29]: Active; Activity [30]: inactive; Activity [18]: inactive
CN(Cc1ccc2oc3ccc(Cl)cc3c(=O)c2c1)C(C)(C)CO,inactive,inactive,inactive,Non-toxic,Non-toxic,Non-toxic,inactive,inactive,inactive,inactive,,inactive,Active,inactive,,Non-toxic,Non-toxic,Non-toxic,Non-toxic,Non-toxic,Activity [4]: inactive; Activity [5]: inactive; Activity [27]: inactive; Activity [28]: inactive; Activity [29]: Active
C[C@@H](CO)NCc1ccc2oc3ccc(Cl)cc3c(=O)c2c1,inactive,inactive,inactive,Non-toxic,Non-toxic,Non-toxic,inactive,inactive,inactive,inactive,Active,inactive,inactive,inactive,Non-toxic,Non-toxic,Non-toxic,Non-toxic,Non-toxic,Non-toxic,TD50 at 2 h [31]: 313 mg/kg; Ratio TD50/ED50 [32]: <0.84; ED50 [33]: > 375 mg/kg; Ratio TD50/ED50 [34]: 3.93; ED50 [35]: 79.7 mg/kg; Activity [9]: Non-toxic; Activity [10]: Non-toxic; Activity [27]: inactive; Activity [28]: inactive; Activity [29]: Active
